Compound activity: PubChem BioAssay, several laboratories
This is a sample that favours compounds with a hit; in the whole collection about 1.4% have one here.
STAT3 activator: activators of IL-6 induced STAT3 signaling | activation (% of control), % at 5.6 µM | U3A cells, IL-6 STAT3-luciferase reporter, luminescence; 100% = signal with IL-6 EC80 alone | 190,000 compounds, 0.91% hits | AID 871;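 active = activation above the screen-wide mean of compound activation plus 3 SD, cut at about 130% in these data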;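 note: 0% = background luminescence of wells with medium and substrate only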
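system = STAT3-luciferase reporter U3A cells | reagent = IL-6 stimulus at 33 ng/mL final | timing = 1 h compound pre-exposure, 6 h IL-6 stimulation, 37 °C | measured by = luminescence | evaluation = % activation versus median of IL-6-stimulated wells | control set = IL-6-only wells as 100% reference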
Platelet DG rel: platelet dense granule release activity; human platelet-rich plasma, SFLLRN dense granule ATP release, luminescence; inhibition, %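 (compounds screened at 7.5 µM in platelet-rich plasma)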; 300,000 compounds, 0.22% hits; AID 1663;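 active = mean replicate score, as percent of positive control, at or above 50; inconclusive = mean below 50 but at least one replicate at or above 50; inactive = mean and every replicate below 50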
STAT3 inh: inhibitors of IL-6 induced STAT3 signaling | U3A cells, IL-6 STAT3-luciferase reporter, luminescence; host cell line lacks STAT1 | inhibition, % at 5.5 µM | 190,000 compounds, 0.89% hits | AID 862;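 active = inhibition above the mean inhibition across all screened compounds plus 3 SD, cut at about 44% in these data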;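 note: 0% = DMSO only wells and 100% = 100 µM nifuroxazide control wells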
PERK inhibitor: human PERK inhibition, primary cell-based screen. Q9NZJ5. CHO PERK-DD fusion, SEAP luminescence translation reporter. inhibition, % at 5.6 µM. 220,000 compounds, 0.17% hits;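 active = inhibition above the mean inhibition of all tested compounds plus 3 SD, set separately per screening campaign, cut at about 2.9% in these data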;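 note: PERK kinase domain activated by AP20187 dimerizer at 100 nM; 0% = DMSO with dimerizer and 100% = rapamycin at 8.4 µM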
Target sequence (Q9NZJ5 whole entry, looked up, the tested form may be a part): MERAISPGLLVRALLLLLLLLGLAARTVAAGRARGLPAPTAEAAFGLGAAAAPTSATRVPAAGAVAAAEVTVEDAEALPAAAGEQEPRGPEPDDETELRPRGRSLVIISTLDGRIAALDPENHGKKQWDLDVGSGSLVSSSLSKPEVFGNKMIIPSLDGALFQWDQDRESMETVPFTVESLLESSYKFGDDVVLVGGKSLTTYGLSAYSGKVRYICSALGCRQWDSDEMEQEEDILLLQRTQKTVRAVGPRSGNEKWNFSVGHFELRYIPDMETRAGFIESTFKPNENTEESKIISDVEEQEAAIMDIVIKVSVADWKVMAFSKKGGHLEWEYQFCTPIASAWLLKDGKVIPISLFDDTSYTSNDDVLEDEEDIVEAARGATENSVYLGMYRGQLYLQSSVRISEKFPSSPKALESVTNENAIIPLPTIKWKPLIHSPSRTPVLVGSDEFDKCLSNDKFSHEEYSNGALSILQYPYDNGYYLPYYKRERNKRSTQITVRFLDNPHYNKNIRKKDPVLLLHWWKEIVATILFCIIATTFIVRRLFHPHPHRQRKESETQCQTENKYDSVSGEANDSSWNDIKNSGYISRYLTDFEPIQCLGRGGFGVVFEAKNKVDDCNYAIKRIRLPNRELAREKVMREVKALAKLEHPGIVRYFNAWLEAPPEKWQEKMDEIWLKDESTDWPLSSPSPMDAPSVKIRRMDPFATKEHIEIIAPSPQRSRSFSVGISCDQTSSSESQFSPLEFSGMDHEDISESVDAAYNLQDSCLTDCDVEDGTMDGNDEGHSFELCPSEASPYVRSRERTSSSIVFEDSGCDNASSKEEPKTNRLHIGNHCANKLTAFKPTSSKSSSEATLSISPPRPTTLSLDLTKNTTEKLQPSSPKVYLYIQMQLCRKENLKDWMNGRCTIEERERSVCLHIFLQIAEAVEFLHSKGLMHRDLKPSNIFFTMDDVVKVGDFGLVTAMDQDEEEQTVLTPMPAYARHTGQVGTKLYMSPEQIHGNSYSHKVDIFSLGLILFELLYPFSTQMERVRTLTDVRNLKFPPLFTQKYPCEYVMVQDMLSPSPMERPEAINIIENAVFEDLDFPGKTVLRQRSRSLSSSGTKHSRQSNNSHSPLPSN
STAT1 blocker: reduces IFN-gamma driven STAT1 reporter signal. AID 920. inhibition, % at 5.5 µM. 200,000 compounds, 0.35% hits. NIH 3T3 STAT1-luciferase reporter, luminescence;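 active = inhibition above a set limit, the mean inhibition across all tested compounds plus 3 SD, cut at about 34% in these data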;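 note: 0% = IFN-gamma with DMSO and 100% = IFN-gamma with 300 µM nifuroxazide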
Active calls of the source: *; ? = inconclusive; / = not tested or not shown.

SMILES	STAT3 activator	Platelet DG rel	STAT3 inh	PERK inhibitor	STAT1 blocker
CC(=O)Nc1nc2ccccc2n1Cc1ccccc1C	133.6*	-3.3	-34.3	-1.1	-26.5
O=S1(=O)CCN(Cc2csc(-c3cccs3)n2)CC1	/	52.5*	/	0.3	/
Cc1ccc2c(n1)sc1c(-c3ccccc3)c(C#N)c(N)nc12	134.9*	-3.0	-35.2	0.5	-0.3
CC1CN(Cc2cc(=O)oc3cc(O)c(Cl)cc23)CC(C)O1 (stereo not drawn)	/	3.9	/	/	/
CCOCCCNC(=O)c1cc2c(-c3ccc(Cl)cc3)nn(C)c2s1	135.5*	17.3	-32.4	-1.5	1.0
Cn1/c(=N/N=C/c2ccc([N+](=O)[O-])cc2)sc2ccccc21	143.9*	/	-54.3	1.9	-35.5
O=C(N/N=C/c1ccco1)C1CC1c1ccccc1 (stereo not drawn)	101.9	1.2	-1.4	0.0	-1.7
COc1ccc(C2=Nc3cccc4cccc(c34)N2)cc1	134.9*	1.9	-29.7	0.6	6.0
Cn1c(=O)[nH]c(=O)c2c1nc(N1CCCCC1)n2CC(O)COc1ccc([N+](=O)[O-])cc1 (stereo not drawn)	/	-2.2	/	/	/
CC(C)NC(=S)N/N=C/c1ccc2c(c1)OCCO2	94.5	-6.4	11.2	-0.1	-4.5
CCCc1cc(C(=O)NC2CCCC2)no1	111.1	85.3*	-8.0	1.4	-22.6
COc1ccc2c(c1)sc1nc(-c3ccccc3)cn12	14.9	54.3*	106.0*	0.3	70.7*
CCOc1ccc2nc(NC(=O)CN3C(=O)NC4(CCCC4)C3=O)sc2c1	/	-13.8	/	/	/
Cc1n[nH]c(=O)nc1NCCN(C)C	101.8	4.6	1.3	3.5*	3.6
COc1ccccc1C(=O)Nc1nc2ccccc2[nH]1	/	57.2*	/	/	/
CN(C)c1ccc(CNC(=O)CN(C)S(=O)(=O)c2ccc3c(c2)c(=O)n(C)c(=O)n3C)cc1	/	5.5	/	/	/
CS(=O)(=O)N1N=C(c2cccs2)CC1c1ccccc1O (stereo not drawn)	101.5	1.3	0.5	0.7	-2.4
CCN(CC)c1ccc(/C=N/N2CCN(c3ccccn3)CC2)cc1	/	0.4	/	3.0*	/
CC(C)c1cccc(C(C)C)c1NC(=O)COC(=O)c1ccc2c(c1)S(=O)(=O)c1ccccc1C2=O	103.0	-27.7	-3.4	0.0	13.1
Cc1occc1C(=O)O/N=C(\N)c1ccccc1	/	72.5*	/	-0.4	/
O=C(C1CCCCC1)N1CCN(S(=O)(=O)c2cccc([N+](=O)[O-])c2)CC1	/	-1.6	/	/	/
CCCN1CCN(CCCNC(=O)c2ccc(CS(=O)c3ccccc3C)o2)CC1 (stereo not drawn)	/	0.2	/	/	/
Cn1cc(/C=C2/SC(=O)N(c3ccccc3)C2=O)c2ccccc21	172.3*	3.0	-83.6	1.2	-36.4
O=C(CNC(=O)c1cccs1)c1ccc(Br)cc1	/	-3.2	/	/	/
O=C(NCCN1C(=O)S/C(=C\c2ccccc2)C1=O)c1cc(S(=O)(=O)N2CCOCC2)c(Cl)cc1Cl	102.3	-1.4	0.4	0.6	0.0
SMILES	STAT3 activator	Platelet DG rel	STAT3 inh	PERK inhibitor	STAT1 blocker
O=C(Oc1ccc(Br)cc1C(=O)/C=C/c1ccccc1F)c1ccco1	140.3*	-1.6	-39.2	0.4	-1.0
CCc1noc(N)c1C(=O)Nc1ccc(Cl)cc1	/	-0.6	/	/	/
CC(C)C1=Nc2cccc3cccc(c23)N1	108.7	0.2	-9.6	0.4	2.7
O=C(OCC(F)(F)F)c1cccc(COc2ccc3ccccc3c2)c1	15.0	0.2	102.4*	1.3	87.5*
CCCc1nnc(NC(=O)CNc2ccc(F)cc2)s1	92.1	-0.5	13.0	3.1*	-13.3
COc1ccc(-c2ccc3ccccc3n2)cc1OC	106.4	-3.5	0.2	0.3	-78.5
CCOc1cc(NC(=S)NCCOC)c(OCC)cc1NC(=O)c1ccco1	110.0	1.9	-6.3	-1.4	9.8
CC(C)CC(=O)Nc1ccc(-c2cn3cccnc3n2)cc1	/	4.9	/	/	/
COc1cc(SC)ccc1C(=O)Nc1c(C)cccc1C	97.3	6.5	8.6	-0.4	-5.6
O=S(=O)(/C=C/c1ccccc1)N1CCN(c2nc(-c3ccccc3)nc3ccccc23)CC1	109.5	-7.0	-12.2	0.3	2.9
COc1ccc(Nc2cc(C)nc3ncnn23)c(OC)c1	108.7	4.3	-1.4	1.4	-4.7
CN(CC(=O)Nc1ccccc1Br)C(=O)CCSc1ccc(F)cc1	/	-9.7	/	/	/
CC1=NN(c2ccccc2)C(=O)/C1=C/c1c(O)n(-c2ccc(F)c(Cl)c2)[nH]c1=O	165.9*	16.6	-86.4	0.1	-46.6
COc1ccc(NC2CCCN(C(=O)c3cc4ncccn4n3)C2)cc1 (stereo not drawn)	/	18.1	/	/	/
CC(C)Nc1nc(NC(C)(C)C)nc(Oc2ccc(=O)n(-c3ccccc3)n2)n1	112.0	59.7*	-8.8	0.0	-0.1
CSCCC1C(C#N)=C(N)Oc2n[nH]c(-c3cccs3)c21 (stereo not drawn)	100.5	-0.4	3.7	3.1*	-5.7
CC[n+]1c(/C=C/c2c[nH]c3ccccc23)ccc2cc(C)ccc21	51.5	/	58.8*	-1.2	57.9*
OCc1ccccc1OCCCOc1cccc2cccnc12	/	1.2	/	/	/
COC(=O)c1ccc2nc(Nc3nc4c(F)cc(F)cc4s3)sc2c1	20.8	-10.4	93.6*	-1.1	69.8*
CC1CCCC(NC(=O)c2nn(C)c3c2CS(=O)(=O)c2ccccc2-3)C1C (stereo not drawn)	/	-0.6	/	/	/
CCOC(=O)C1CCCN(C(=O)Cn2nc(C)c3c(C)n(-c4ccccc4)nc3c2=O)C1 (stereo not drawn)	/	2.3	/	/	/
Cc1ccc(S(=O)(=O)NCc2ccccn2)c(C)c1C	/	0.7	/	/	/
COc1ccc(OC)c(NC(=O)c2cnc3ccccn3c2=O)c1	95.0	/	9.2	0.2	-3.4
Cc1[nH]c(=O)c(C#N)c(C)c1CSc1ncccn1	/	49.7*	/	/	/
CCCCN(CC)CCNC(=O)c1cc2c(C)nc3ccccc3c2o1	99.7	25.6	5.6	-0.6	3.9
SMILES	STAT3 activator	Platelet DG rel	STAT3 inh	PERK inhibitor	STAT1 blocker
CN(C)c1ccc(C(=O)c2ccc(N(C)C)c3ccccc23)cc1	146.1*	7.5	-52.5	-0.7	-32.3
O=C(NCc1ccoc1)c1ccc(NC(=O)c2ccccc2Cl)cc1	133.2*	2.0	-30.8	-0.5	7.3
Brc1ccccc1-c1nnc(SCc2nc3ccccc3s2)o1	142.9*	-12.6	-49.9	0.9	-40.1
CCOC(=O)C1CCN(C(=O)Cn2c(=O)c3cccn3c3cccnc32)CC1	/	2.1	/	/	/
O=S(=O)(c1ccccc1)c1nc(-c2cccc(Cl)c2)oc1N1CCOCC1	/	-3.3	/	/	/
O=C(Nc1ccc(N2CCOCC2)cc1)c1cc(-c2ccncc2)nc2ccccc12	/	18.8	/	-0.9	/
CCN1CCN(CC(=O)c2c[nH]c3ccccc23)CC1	133.1*	1.1	-31.4	0.2	-2.0
COc1ccc(C)cc1-n1cnnn1	/	-0.9	/	1.4	/
